According to ChEMBL document CHEMBL3877332, “Synthesis, Biological Evaluation, and Autophagy Mechanism of 12N-Substituted Sophoridinamines as Novel Anticancer Agents” (ACS Med Chem Lett, 2017):
Activity calls are given as the source filed them. No cut-off for these calls is given here.

Assays:
[1] = Antiproliferative activity against human HepG2 cells assessed as reduction in cell viability by MTT assay; assay type: functional, cell-based
HepG2 [2] = experiment: Reduction in lysosomal acidification in human HepG2 cells at 50 uM after 6 hrs by DAPI/lyso tracker red-double staining based confocal microscopic analysis relative to control; assay type: functional, cell-based
In short: (§1)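 HepG2 cells were incubated at 5 μM (test agent) or 50 μM (chloroquine) for 6 h, then stained with LysoTracker Red. Nuclei were stained with DAPI and cells imaged by confocal microscopy (×63). LysoTracker Red signal was quantified per cell against untreated control.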

[3] = Cytotoxicity against human HepG2 cells assessed as reduction in cell viability at 50 uM by MTT assay; assay type: functional
In short: (§2)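 HepG2 cells were exposed to test agent at 5 μM or chloroquine at 50 μM for the indicated times. Viability was measured by MTT assay.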

[4] = Antiproliferative activity against human K562 cells assessed as reduction in cell viability by MTT assay; assay type: functional, cell-based
[5] = Antiproliferative activity against human HMLE cells assessed as reduction in cell viability by MTT assay; assay type: functional, cell-based
[6] = Tmax in Sprague-Dawley rat at 25 mg/kg, po measured up to 24 hrs; assay type: ADME, organism-based; conditions: in vivo
In short: (§3)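 Adult male Sprague-Dawley rats were given a single oral dose of 25 mg/kg. Nine blood samples (0.3 mL) were taken over 24 h. n = 3.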

[7] = Cmax in Sprague-Dawley rat at 25 mg/kg, po measured up to 24 hrs; assay type: ADME, organism-based; design: dose 25 mg/kg, route oral; conditions: in vivo; in short: as §3
[8] = AUCt in Sprague-Dawley rat at 25 mg/kg, po measured up to 24 hrs; assay type: ADME, organism-based; design: time < 24 hr, dose 25 mg/kg, route oral; conditions: in vivo; in short: as §3
[9] = AUC (0 to infinity) in Sprague-Dawley rat at 25 mg/kg, po measured up to 24 hrs; assay type: ADME, organism-based; design: dose 25 mg/kg, route oral, time infinity; conditions: in vivo; in short: as §3
[10] = MRT in Sprague-Dawley rat at 25 mg/kg, po measured up to 24 hrs; assay type: ADME, organism-based; conditions: in vivo; in short: as §3
[11] = Half life in Sprague-Dawley rat at 25 mg/kg, po measured up to 24 hrs; assay type: ADME, organism-based; conditions: in vivo; in short: as §3
HepG2 [12] = experiment: Induction of autophagosome accumulation in human HepG2 cells transfected with EGFP-LC3 assessed as punctate dot formation at 5 uM after 6 hrs by fluorescent microscopic analysis relative to control; assay type: functional, cell-based
In short: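 HepG2 cells were transfected with an EGFP-LC3 plasmid, then exposed 24 h later to 5 μM or left untreated for 6 h. Cells were imaged by fluorescence microscopy, and EGFP-LC3 puncta per cell were counted in at least 100 cells per group.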

A549 [13] = experiment: Induction of autophagosome accumulation in human A549 cells transfected with EGFP-LC3 assessed as punctate dot formation at 5 uM after 6 hrs by fluorescent microscopic analysis relative to control; assay type: functional, cell-based
HepG2 [14] = experiment: Blockade of autophagic flux in human HepG2 cells assessed as increase in LC3-2 level at 5 uM after 8 hrs in presence of chloroquine by Western blot analysis; assay type: functional, cell-based
In short: (§4)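 A549 and HepG2 cells were pretreated with chloroquine (10 μM) or rapamycin (200 nM) for 2 h. Compound was then added at 5 μM for 8 h. LC3 turnover (LC3-II) was detected by Western blot.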

A549 [15] = experiment: Blockade of autophagic flux in human A549 cells assessed as increase in LC3-2 level at 5 uM after 8 hrs in presence of chloroquine by Western blot analysis; assay type: functional, cell-based; in short: as §4
HepG2 [16] = experiment: Blockade of autophagic flux in human HepG2 cells transfected with mCherry-EGFP-LC3 assessed as punctate dot formation at 5 uM after 6 hrs by DAPI staining-based confocal microscopic analysis; assay type: functional, cell-based
In short: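 HepG2 cells were transfected with an mCherry-EGFP-LC3 tandem plasmid and treated at 5 μM for 6 h (CQ 50 μM alongside). Imaging was by confocal microscopy with DAPI-stained nuclei. GFP/mCherry double-positive and mCherry single-positive puncta per cell were counted in ≥100 cells per count. Data are the mean of three independent experiments ± SD.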

HepG2 [17] = experiment: Reduction in lysosomal acidification in human HepG2 cells at 5 uM after 6 hrs by DAPI/lyso tracker red-double staining based confocal microscopic analysis relative to control; assay type: functional, cell-based; in short: as §1
[18] = Cytotoxicity against human HepG2 cells assessed as reduction in cell viability at 5 uM by MTT assay; assay type: functional; in short: as §2
HepG2 [19] = experiment: Blockade of autophagic flux in human HepG2 cells assessed as increase in LC3-2 level at 5 uM after 8 hrs in presence of rapamycin by Western blot analysis; assay type: functional, cell-based; in short: as §4
A549 [20] = experiment: Blockade of autophagic flux in human A549 cells assessed as increase in LC3-2 level at 5 uM after 8 hrs in presence of rapamycin by Western blot analysis; assay type: functional, cell-based; in short: as §4

Work on `OCCCC[C@@H]1[C@H]2CCCN3CCC[C@H](CN1Cc1ccc(Cl)cc1)[C@@H]23` yielded an IC50 [1] of 9.3 µM.
`COC(=O)CCC[C@@H]1[C@H]2CCCN3CCC[C@H](CN1C(=O)NCCCl)[C@@H]23` gave an IC50 [1] of over 50 µM.
With `COC(=O)CCC[C@@H]1[C@H]2CCCN3CCC[C@H](CN1S(=O)(=O)c1ccc(Cl)cc1)[C@@H]23` the IC50 [1] was 15.8 µM.
Work on `O=C(c1ccc(Cl)cc1)N1C[C@H]2CCCN3CCC[C@@H]([C@H]23)[C@H]1CCCCNCc1cccc2c1OCO2` yielded an IC50 [1] of 16.5 µM.
In the case of `Clc1ccc(CN2C[C@H]3CCCN4CCC[C@@H]([C@H]34)[C@H]2CCCCNc2cccc3c2OCO3)cc1`, the IC50 [1] is reported as 10.6 µM.
In the case of `CCN(CC)CCCC(C)Nc1ccnc2cc(Cl)ccc12` (configuration not stated) [CHLOROQUINE], the Activity (HepG2 [2]) is reported as “Active” and the Activity [3] is reported as 50%.
Compound `Clc1ccc(CN2C[C@H]3CCCN4CCC[C@@H]([C@H]34)[C@H]2CCCCNCc2cccc3c2OCO3)cc1` has an IC50 [1] of 2.6 µM, an IC50 [4] of 1.14 µM and an IC50 [5] of 0.64 µM. For the same compound, the Tmax [6] was 1.2 h, the Cmax [7] was 2.7 µM and the AUC(0-t) at 24 h [8] was 5.7 µM·h. It also gave an AUC(0-inf) [9] of 6.8 µM·h, an MRT [10] of 9.1 h and a half-life [11] of 11.2 h.
`COc1cc(NCCCC[C@@H]2[C@H]3CCCN4CCC[C@H](CN2S(=O)(=O)c2ccc(Cl)cc2)[C@@H]34)cc(OC)c1OC` showed an IC50 [1] of 7.9 µM.
Compound `Clc1ccc(CN2C[C@H]3CCCN4CCC[C@@H]([C@H]34)[C@H]2CCCCNCCc2cccc3c2OCO3)cc1` has an IC50 [1] of 2.6 µM, an IC50 [4] of 1.09 µM and an IC50 [5] of 0.68 µM. The Tmax [6] was 1.8 h, the Cmax [7] was 2.9 µM and the AUC(0-t) at 24 h [8] was 6.1 µM·h. It also gave an AUC(0-inf) [9] of 11.7 µM·h, an MRT [10] of 10.8 h and a half-life [11] of 21.9 h.
`COC(=O)CCC[C@@H]1[C@H]2CCCN3CCC[C@H](CN1C(=O)C(C)(C)C)[C@@H]23` gave an IC50 [1] of over 50 µM.
Compound `O=S(=O)(c1ccc(Cl)cc1)N1C[C@H]2CCCN3CCC[C@@H]([C@H]23)[C@H]1CCCCNCc1cccc2c1OCO2` has an IC50 [1] of 3.8 µM.
With `CC(C)(C)C(=O)N1C[C@H]2CCCN3CCC[C@@H]([C@H]23)[C@H]1CCCCO` the IC50 [1] was over 50 µM.
For `COc1cc(CNCCCC[C@@H]2[C@H]3CCCN4CCC[C@H](CN2C(=O)c2ccc(Cl)cc2)[C@@H]34)cc(OC)c1OC`, the IC50 [1] was over 20 µM.
`O=C(c1ccc(Cl)cc1)N1C[C@H]2CCCN3CCC[C@@H]([C@H]23)[C@H]1CCCCNCCc1cccc2c1OCO2` gave an IC50 [1] of over 20 µM.
In the case of `COC(=O)CCC[C@@H]1[C@H]2CCCN3CCC[C@H](CN1C(=O)c1ccc(Cl)cc1)[C@@H]23`, the IC50 [1] is reported as over 50 µM.
For `COc1cc(CNCCCC[C@@H]2[C@H]3CCCN4CCC[C@H](CN2Cc2ccc(Cl)cc2)[C@@H]34)cc(OC)c1OC`, the IC50 [1] was 1.7 µM, the IC50 [4] was 1.03 µM and the IC50 [5] was 0.55 µM. The Tmax [6] was 1.6 h, the Cmax [7] was 4.9 µM and the AUC(0-t) at 24 h [8] was 10.8 µM·h. For the same compound, the AUC(0-inf) [9] was 13.3 µM·h, the MRT [10] was 11.6 h and the half-life [11] was 13 h. The Activity (HepG2 [12]) was “Active”, the Activity (A549 [13]) was “Active” and the Activity (HepG2 [14]) was “Active”. For the same compound, the Activity (A549 [15]) was “Active”, the Activity (HepG2 [16]) was “Active” and the Activity (HepG2 [17]) was “Active”. For the same compound, the Activity [18] was 50%, the Activity (HepG2 [19]) was “Active” and the Activity (A549 [20]) was “Active”.
Compound `COC(=O)CCC[C@@H]1[C@H]2CCCN3CCC[C@H](CN1C(=O)N(CCCl)N=O)[C@@H]23` has an IC50 [1] of 38.3 µM.
For `COc1cc(NCCCC[C@@H]2[C@H]3CCCN4CCC[C@H](CN2Cc2ccc(Cl)cc2)[C@@H]34)cc(OC)c1OC`, the IC50 [1] was 6.4 µM.
With `O=C(c1ccc(Cl)cc1)N1C[C@H]2CCCN3CCC[C@@H]([C@H]23)[C@H]1CCCCO` the IC50 [1] was over 50 µM.
For `CC[C@@]1(O)C(=O)OCc2c1cc1n(c2=O)Cc2cc3c(CN(C)C)c(O)ccc3nc2-1` [TOPOTECAN], the IC50 [4] was 1.15 µM and the IC50 [5] was 0.75 µM.
For `O=S(=O)(c1ccc(Cl)cc1)N1C[C@H]2CCCN3CCC[C@@H]([C@H]23)[C@H]1CCCCNCCc1cccc2c1OCO2`, the IC50 [1] was 5.5 µM.
`O=S(=O)(c1ccc(Cl)cc1)N1C[C@H]2CCCN3CCC[C@@H]([C@H]23)[C@H]1CCCCO` gave an IC50 [1] of 28.8 µM.
